Data as given in ChEMBL document CHEMBL5030534, “Discovery of Novel Anti-Breast-Cancer Inhibitors by Synergistically Antagonizing Microtubule Polymerization and Aryl Hydrocarbon Receptor Expression” (J Med Chem, 2021).
pIC50: −log10 of the molar value. The source made the active and inactive calls. No cut-off for these calls is given here.

Key:
[1] = test system: MCF7; assay: Antiproliferative activity against human MCF7 cells assessed as reduction in cell viability incubated for 48 hrs by MTT assay; type: functional, cell-based; settings: MCF7, 48 h
Procedure, shortened: (§1)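 Cells seeded at 5 × 10³ per well, incubated overnight, then exposed to a range of compound concentrations for 48 h. MTT added for 4 h, medium replaced with DMSO, absorbance read at 570 nm. MCF-7, L-O2 grown in DMEM; MCF-10A, MCF-7/ADR in RPMI 1640. Three independent runs.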

[2] = test system: MCF-10A; assay: Antiproliferative activity against human MCF-10A cells assessed as reduction in cell viability incubated for 48 hrs by MTT assay; type: cell-based; procedure, shortened: as §1
[3] = test system: L02; assay: Antiproliferative activity against human L-O2 cells assessed as reduction in cell viability incubated for 48 hrs by MTT assay; type: cell-based; settings: L02, 48 h; procedure, shortened: as §1
[4] = Antiproliferative activity against human MCF7/ADR cells assessed as reduction in cell viability incubated for 48 hrs by MTT assay; type: functional, cell-based; settings: MCF7, 48 h
Procedure, shortened: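 Cells seeded at 5 × 10³ per well, incubated overnight, then exposed to a range of compound concentrations for 48 h. MTT added for 4 h, medium replaced with DMSO, absorbance read at 570 nm. Three independent runs.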

[5] = molecular target: Tubulin (Homo sapiens) (UniProt P68371+Q9H4B7+P0DPH7+P68366+Q13509+Q71U36+P04350+Q3ZCM7+P07437+P68363+Q9BQE3+Q6PEY2+Q13885+Q9BVA1+Q9BUF5); assay: Induction of microtubule depolymerization in human MCF7 cells at 10 uM measured every 5 mins for 60 mins by spectrophotometric method; type: cell-based
Procedure, shortened: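 Purified tubulin at 2 mg/mL in PEM buffer preincubated on ice with compound or DMSO. PEG added to a final 3 mg/mL, then polymerization followed at 37 °C by absorbance at 350 nm every 5 min for 60 min.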

[6] = test system: MCF7; assay: Antitumor activity against human MCF7 cells xenografted in BALB/c nude mouse assessed as decrease in tumor weight at 20 mg/kg, iv administered every 2 days for 21 days and measured every 2 days; type: functional; set-up: scale not given: the % may be the effect or the level left; settings: time 21 day
Procedure, shortened: (§2)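 MCF-7 cells (6 × 10⁶) injected subcutaneously into right flank of BALB/c nude mice; after 7 days animals randomized, eight per group. Dosing iv every 2 days for 21 days, vehicle 10% DMSO/5% Tween 80/85% saline. Tumor size and body weight recorded every 2 days; tumors excised and weighed at sacrifice.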

[7] = test system: MCF7; assay: Antitumor activity against human MCF7 cells xenografted in BALB/c nude mouse assessed as decrease in tumor weight at 10 mg/kg, iv administered every 2 days for 21 days and measured every 2 days; type: functional; set-up: scale not given: the % may be the effect or the level left; settings: time 21 day; procedure, shortened: as §2

Row | SMILES | pIC50 [1] | pIC50 [2] | pIC50 [3] | pIC50 [4] | Activity [5] | Activity [6] | Activity [7]
1 | Cc1cc(N(C)c2ccc3c(c2)cc(C)n3C)c2ccccc2n1 | 8.62 | 8.00 | 8.14 | 8.66 |  |  | 
2 | COc1ccc(N(C)c2cc(C)nc3ccccc23)cc1OC | 7.01 | 6.33 | 5.66 | 7.54 |  |  | 
3 | COc1ccc(/C=C\c2cc(OC)c(OC)c(OC)c2)cc1O [COMBRETASTATIN A4] | 8.32 | 7.00 | 7.99 |  | Active | 37.5% | 
4 | Cc1cc(N(C)c2ccc(-c3ccccc3)cc2)c2ccccc2n1 | < 6.00 | < 6.00 | 5.46 | 6.09 |  |  | 
5 | Cc1cc(N(C)c2ccc(N(C)C)cc2)c2ccccc2n1 | 6.03 | 7.31 | 6.64 | 7.48 |  |  | 
6 | Cc1cc(N(C)c2ccc(C(F)(F)F)cc2)c2ccccc2n1 | < 6.00 | < 6.00 | 5.42 | 6.07 |  |  | 
7 | COc1cc(N(C)c2cc(C)nc3ccccc23)cc(OC)c1OC | < 6.00 | < 6.00 | 5.38 | 6.04 |  |  | 
8 | CCN(CC)c1ccc(N(C)c2cc(C)nc3ccccc23)cc1 | 7.60 | 7.92 | 7.51 | 6.57 |  |  | 
9 | Cc1nc(N(C)c2cnc3c(ccn3C)c2)c2ccccc2n1 | 8.68 | 7.80 | 8.14 | 8.68 |  |  | 
10 | CC(=O)O[C@H]1C(=O)[C@@]2(C)[C@H]([C@H](OC(=O)c3ccccc3)[C@]3(O)C[C@H](OC(=O)[C@H](O)[C@@H](NC(=O)c4ccccc4)c4ccccc4)C(C)=C1C3(C)C)[C@]1(OC(C)=O)CO[C@@H]1C[C@@H]2O [PACLITAXEL] |  |  |  |  | inactive |  | 84.2%
11 | Cc1ccc(N(C)c2cc(C)nc3ccccc23)cc1 | 6.99 | 6.74 | 5.82 | 7.27 |  |  | 
12 | Cc1cc(N(C)c2ccc3c(c2)OCO3)c2ccccc2n1 | 7.27 | 6.90 | 5.60 | 7.34 |  |  | 
13 | Cc1cc(N(C)c2cnc3c(ccn3C)c2)c2ccccc2n1 | 8.35 | 7.62 | 8.00 | 8.21 |  |  | 
